According to ChEMBL document CHEMBL1137873, “Synthesis of benzimidazole based analogues of sphingosine-1-phosphate: discovery of potent, subtype-selective S1P4 receptor agonists” (Bioorg Med Chem Lett, 2004):

Key:
[1] = biological target: T1, Sphingosine 1-phosphate receptor 5 (Homo sapiens, UniProt Q9H228); assay: In vitro binding affinity towards human Sphingosine 1-phosphate receptor 5 expressed in HEK293T cells was determined using [gamma-35S]-GTP as radioligand; na denotes not active; type: cell-based; conditions: hek-293t
T1 sequence (Q9H228 whole entry): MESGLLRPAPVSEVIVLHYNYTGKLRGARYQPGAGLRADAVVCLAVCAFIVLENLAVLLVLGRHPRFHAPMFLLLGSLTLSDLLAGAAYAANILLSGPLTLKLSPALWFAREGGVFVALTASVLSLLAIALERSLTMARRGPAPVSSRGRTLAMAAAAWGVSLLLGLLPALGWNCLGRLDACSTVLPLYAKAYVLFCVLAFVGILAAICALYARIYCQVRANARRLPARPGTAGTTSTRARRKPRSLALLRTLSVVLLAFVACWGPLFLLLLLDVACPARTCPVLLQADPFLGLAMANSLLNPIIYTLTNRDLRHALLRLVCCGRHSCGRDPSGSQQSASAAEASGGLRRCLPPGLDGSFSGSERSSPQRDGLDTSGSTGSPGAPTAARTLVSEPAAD
Procedure, shortened: (§1)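 Membranes (5 µg) from HEK293T cells expressing the relevant human S1P receptor plus G-protein, incubated in GTP-binding buffer (HEPES 50 mM, NaCl 100 mM, MgCl2 5 mM, pH 7.5) with 5 µg saponin, 10 µM GDP, 0.1 nM [γ-35S]GTP and test lipid. Incubation was 30 min at 30°C. Bound label was separated by GF/C filtration and scintillation counted. EC50 is the mean of three experiments.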

[2] = biological target: T2, Sphingosine 1-phosphate receptor 4 (Homo sapiens, UniProt O95977); assay: In vitro binding affinity towards human Sphingosine 1-phosphate receptor 4 expressed in HEK293T cells was determined using [gamma-35S]-GTP as radioligand; type: cell-based, HEK-293T; procedure, shortened: as §1
T2 sequence (O95977 whole entry): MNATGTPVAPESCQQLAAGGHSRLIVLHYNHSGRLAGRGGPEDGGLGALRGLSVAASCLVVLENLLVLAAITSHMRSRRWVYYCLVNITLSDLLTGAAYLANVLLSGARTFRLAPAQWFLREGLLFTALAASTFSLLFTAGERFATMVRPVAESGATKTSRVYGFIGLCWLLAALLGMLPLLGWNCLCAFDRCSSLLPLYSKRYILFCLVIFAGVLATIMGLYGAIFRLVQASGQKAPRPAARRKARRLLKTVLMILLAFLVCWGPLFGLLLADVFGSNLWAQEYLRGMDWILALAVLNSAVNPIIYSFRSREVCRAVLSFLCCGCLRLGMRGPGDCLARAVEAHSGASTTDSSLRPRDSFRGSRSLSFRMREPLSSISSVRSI

[3] = biological target: T3, Sphingosine 1-phosphate receptor 3 (Homo sapiens, UniProt Q99500); assay: In vitro binding affinity towards human Sphingosine 1-phosphate receptor 3 expressed in HEK293T cells was determined using [gamma-35S]-GTP as radioligand; na denotes not active; type: cell-based; conditions: hek-293t; procedure, shortened: as §1
T3 sequence (Q99500 whole entry): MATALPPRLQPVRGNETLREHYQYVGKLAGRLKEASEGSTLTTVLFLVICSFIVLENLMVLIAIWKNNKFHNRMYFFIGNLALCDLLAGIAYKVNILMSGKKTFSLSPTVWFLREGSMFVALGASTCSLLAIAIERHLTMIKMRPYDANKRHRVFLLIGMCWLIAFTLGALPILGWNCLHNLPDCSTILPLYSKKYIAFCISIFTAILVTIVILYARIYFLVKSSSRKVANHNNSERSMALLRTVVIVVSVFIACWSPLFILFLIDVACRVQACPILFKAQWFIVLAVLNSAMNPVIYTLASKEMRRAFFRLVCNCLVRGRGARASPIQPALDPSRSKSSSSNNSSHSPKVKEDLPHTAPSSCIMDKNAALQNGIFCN

[4] = biological target: Sphingosine 1-phosphate receptor 2 (Homo sapiens, UniProt O95136); assay: In vitro binding affinity towards human Sphingosine 1-phosphate receptor 2 expressed in HEK293T cells was determined using [gamma-35S]-GTP as radioligand; na denotes not active; type: cell-based; conditions: hek-293t; procedure, shortened: as §1
Chain of Sphingosine 1-phosphate receptor 2 (O95136 whole entry): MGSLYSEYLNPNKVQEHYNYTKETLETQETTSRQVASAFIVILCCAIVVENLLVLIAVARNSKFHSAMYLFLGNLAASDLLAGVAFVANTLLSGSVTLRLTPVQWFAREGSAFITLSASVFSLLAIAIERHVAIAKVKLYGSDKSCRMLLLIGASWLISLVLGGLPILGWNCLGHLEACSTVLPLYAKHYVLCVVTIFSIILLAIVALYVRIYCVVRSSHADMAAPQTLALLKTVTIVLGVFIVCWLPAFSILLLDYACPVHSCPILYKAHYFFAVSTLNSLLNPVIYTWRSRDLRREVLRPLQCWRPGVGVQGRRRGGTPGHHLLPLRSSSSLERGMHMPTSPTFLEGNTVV

[5] = biological target: T4, Sphingosine 1-phosphate receptor 1 (Homo sapiens, UniProt P21453); assay: In vitro binding affinity towards human Sphingosine 1-phosphate receptor 1 expressed in HEK293T cells was determined using [gamma-35S]-GTP as radioligand; partial agonist; type: cell-based, HEK-293T; procedure, shortened: as §1
T4 sequence (P21453 whole entry): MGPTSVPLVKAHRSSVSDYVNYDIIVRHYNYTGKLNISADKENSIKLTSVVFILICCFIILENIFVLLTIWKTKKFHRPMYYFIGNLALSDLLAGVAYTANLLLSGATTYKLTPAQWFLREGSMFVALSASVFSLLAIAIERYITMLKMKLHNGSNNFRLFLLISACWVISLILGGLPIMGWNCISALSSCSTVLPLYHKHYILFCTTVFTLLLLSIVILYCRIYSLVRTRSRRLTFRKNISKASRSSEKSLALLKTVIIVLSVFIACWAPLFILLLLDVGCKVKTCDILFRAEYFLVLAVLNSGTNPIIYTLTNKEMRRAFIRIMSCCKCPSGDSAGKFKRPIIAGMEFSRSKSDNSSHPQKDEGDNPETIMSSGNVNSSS

[6] = biological target: T1, Sphingosine 1-phosphate receptor 5; assay: In vitro binding affinity towards human Sphingosine 1-phosphate receptor 5 expressed in HEK293T cells was determined using [gamma-35S]-GTP as radioligand; partial agonist; type: cell-based, HEK-293T; procedure, shortened: as §1
[7] = biological target: T4, Sphingosine 1-phosphate receptor 1; assay: In vitro binding affinity towards human Sphingosine 1-phosphate receptor 1 expressed in HEK293T cells was determined using [gamma-35S]-GTP as radioligand; type: cell-based, HEK-293T
[8] = biological target: T3, Sphingosine 1-phosphate receptor 3; assay: In vitro binding affinity towards human Sphingosine 1-phosphate receptor 3 expressed in HEK293T cells was determined using [gamma-35S]-GTP as radioligand; type: cell-based, HEK-293T

Compound | EC50 [1] | EC50 [2] | EC50 [3] | EC50 [4] | EC50 [5] | EC50 [6] | EC50 [7] | EC50 [8]
CCCCCCCCc1ccc2[nH]c([C@@H](N)[C@@H](C)O)nc2c1.O=C(O)C(F)(F)F | Not Active | 33 µM | Not Active | Not Active | 2.9 µM |  |  | 
CCCCCCCCc1ccc2[nH]c([C@@H](N)[C@@H](C)OP(=O)(O)O)nc2c1.O=C(O)C(F)(F)F |  | 0.094 µM | Not Active | Not Active | 0.24 µM | 0.077 µM |  | 
CCCCCCCCc1ccc2[nH]c([C@@H](N)COP(=O)(O)O)nc2c1.COC(=O)C(F)(F)F |  | 0.048 µM | Not Active | Not Active | 0.037 µM | 0.0066 µM |  | 
CCCCCCCCc1ccc2[nH]c([C@H](N)CO)nc2c1.O=C(O)C(F)(F)F |  | 1.6 µM | Not Active | Not Active | 0.33 µM | 0.39 µM |  | 
CCCCCCCCCCCCC/C=C/[C@@H](O)[C@@H](N)COP(=O)(O)O |  | 0.037 µM |  |  |  |  | 0.02 µM | 0.0012 µM
CCCCCCCCc1ccc2[nH]c([C@H](N)COP(=O)(O)O)nc2c1.COC(=O)C(F)(F)F |  | 0.036 µM | Not Active | Not Active | 0.021 µM | 0.0082 µM |  | 
CCCCCCCCc1ccc2[nH]c([C@@H](N)CO)nc2c1.O=C(O)C(F)(F)F |  | 4.2 µM | Not Active | Not Active | 2.1 µM | 2.4 µM |  | 
CCCCCCCCc1ccc2[nH]c(C(C)(N)COP(=O)(O)O)nc2c1.O=C(O)C(F)(F)F (stereo not drawn) |  | 1.2 µM | Not Active | Not Active | 1 µM | 0.37 µM |  | 
